Compounds with a hit are over-represented: about 6.8% of the library has one in this group of screens.
Cdc25B block: human M-phase inducer phosphatase 2 inhibition; P30305; recombinant Cdc25B, OMFP fluorescence Ex485/Em525; inhibition, %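 (compounds tested at 10 µM final in the well)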; hit rate 0.1% among 65,000; AID 368; in the data active = inhibition above about 50%
HER2 expr 66K: inhibitors of human Her2 kinase expression; P04626; SKBR-3 HER2 protein level, AlphaScreen, 18-24 h; hits give low values; HER2 level % of control, % at 10 µM; hit rate 0.69% among 65,000; AID 645;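 active = HER2 level under 5% of the carrier-only control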;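 note: 100% = DMSO carrier and 0% = 500 nM PU-H71 HSP90 inhibitor; lower value means stronger loss of Her2 protein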
M1 agonist: activates the M1 muscarinic receptor; CHO-M1 cells, Fluo-4 calcium fluorescence, agonist mode; hits give high values; B-score at 10 µM; hit rate 3% among 64,000;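 active = fluorescence rise, raw or as B-score row- and column-corrected plate score, outside the 99.7% band of its plate's samples, either direction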
HEK293 NFkB inh: lowers PMA/ionomycin-induced NF-kB signal in HEK293 cells; HEK-293 NF-kB luciferase reporter, luminescence; inhibition, % at 3 µM; hit rate 0.21% among 62,000;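 active = inhibition above the mean of all tested compounds plus 3 SD, cut at about 40% in these data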;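 note: 0% = stimulated DMSO wells and 100% = 10 µM reference inhibitor 5653914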
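Timing: 1 h pretreatment, 16 h stimulation, 37 °C; system: HEK-293 cells with stable firefly luciferase reporter driven by four HIV NF-kB elements; doses: 3 µM once, 0.30% DMSO; measured by: luciferase luminescence; control set: DMSO and 10 µM reference inhibitor; repeats: single test; reagent: PMA plus ionomycin mix as NF-kB-activating stimulus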
M1 antag: blocks the rat M1 muscarinic receptor response to acetylcholine | hit rate 3.4% among 64,000 | P08482 | AID 628 | B-score at 10 µM | CHO-M1 cells, Fluo-4 calcium, ACh EC80 antagonist mode; hits give low values;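 active = calcium fluorescence response, raw or row-and-column corrected B-score, differing from the plate sample mean either way at a set confidence level, mostly lower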
Target sequence (P08482 whole entry, looked up): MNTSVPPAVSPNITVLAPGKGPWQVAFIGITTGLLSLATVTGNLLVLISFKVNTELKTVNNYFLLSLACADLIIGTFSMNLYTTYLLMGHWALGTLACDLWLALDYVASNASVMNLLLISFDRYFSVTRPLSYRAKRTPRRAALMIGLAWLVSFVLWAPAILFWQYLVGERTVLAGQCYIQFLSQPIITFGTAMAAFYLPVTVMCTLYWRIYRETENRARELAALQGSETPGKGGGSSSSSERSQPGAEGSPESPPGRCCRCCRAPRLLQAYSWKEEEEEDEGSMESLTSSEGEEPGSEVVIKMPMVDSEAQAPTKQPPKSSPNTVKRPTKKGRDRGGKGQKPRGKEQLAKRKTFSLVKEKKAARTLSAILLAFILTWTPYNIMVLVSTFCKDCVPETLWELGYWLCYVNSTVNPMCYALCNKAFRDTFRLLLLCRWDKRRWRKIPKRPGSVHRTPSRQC
MKP-1 inh: human dual specificity phosphatase 1 inhibition; hit rate 0.15% among 65,000; P28562; recombinant MKP-1, OMFP hydrolysis fluorescence; inhibition, %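 (compounds tested at a single concentration somewhere between 10 and 100 µM)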;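 active = inhibition above about 50%, limit read from the data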;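 note: 0% = DMSO max control wells and 100% = wells with enzyme stopped by NaOH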
M1 antag conf: confirmation of rat M1 muscarinic receptor antagonists; shares compounds with M1 antag; CHO-M1 cells, Fluo-4 calcium, ACh EC80 antagonism; hits give low values; calcium response (max-min fluorescence) at 10 µM; hit rate 43% among 1,700; AID 677;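 active = calcium response below the same-plate mean of wells given acetylcholine alone at its 80%-effect dose, minus 3 SD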;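 note: raw fluorescence intensity difference in arbitrary instrument units and not normalized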
mGluR4 antag: mGluR4 (human) activity, M1 antagonist secondary assay | shares compounds with M1 antag | CHO-mGluR4 calcium flux, Fluo-4 fluorescence, glutamate EC80; hits give low values | fluorescence response (max-min) at 10 µM | hit rate 0.9% among 1,700 | AID 678;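 active = fluorescence response below the plate's average for near-maximal glutamate wells, less 3 SD of those wells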;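 note: raw unnormalized fluorescence span taken in the window right after glutamate addition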
The depositor's hits bear a star; nt = not tested or not shown.

SMILES | Cdc25B block | HER2 expr 66K | M1 agonist | HEK293 NFkB inh | M1 antag | MKP-1 inh | M1 antag conf | mGluR4 antag
CCOC(=O)c1[nH]cnc1C(=O)O | 1 | 107 | -1.4 | 16 | 0.24 | 21 | nt | nt
Cc1oc(-c2cccc(Cl)c2)nc1CN1CCC(C(=O)N2CCN(c3ccccn3)CC2)CC1 | -40 | 72 | 2.8 | -5 | -1.8 | -1 | nt | nt
Cc1ccc2[nH]c(=O)c(C(c3nnnn3CCc3ccccc3)N3CCOCC3)cc2c1 (configuration not stated) | -4 | 92 | -0.23 | 6 | 0.28 | 17 | nt | nt
C=CCOC(=O)C1=C(C)Nc2ncnn2C1c1cc(Br)ccc1F (configuration not stated) | -6 | 81 | 0.95 | 0 | 0.3 | 4 | nt | nt
COc1ccc(N2C(=O)CCC(C(=O)N3CCOCC3)C2c2ccc(F)cc2)cc1 (configuration not stated) | -15 | 102 | 0.46 | 7 | -3.1* | 6 | 542 | 227
O=C1CC(c2ccc(F)c(Br)c2)C2=C(CCCC2=O)N1 (configuration not stated) | -12 | 86 | -0.63 | 4 | 0.29 | -15 | nt | nt
CC1(C)NC(=O)N(CC(O)COc2cc3ccccc3cc2C(=O)N2CCCCC2)C1=O (configuration not stated) | -4 | 71 | 0.49 | nt | -3* | -5 | 638 | 243
CC(NC(=O)OCc1ccccc1)C(=O)N1CC(O)CC1C(=O)O (configuration not stated) | -5 | 80 | 0.011 | 4 | 0.069 | 0 | nt | nt
C=CCn1cnc2c(c1=O)c1nc3ccccc3nc1n2-c1ccc(Cl)cc1 | 21 | 81 | -0.27 | nt | 0.2 | -14 | nt | nt
N=C1C=CC=C2C1=NC1(CCCCC1)N2O | 12 | 92 | -1.1 | -2 | -0.31 | 10 | nt | nt
CCOC(=O)N1CCC(Nc2nc3ccccc3nc2NS(=O)(=O)c2ccc(Cl)cc2)CC1 | 0 | 53 | 1.6 | 0 | -0.00037 | 39 | nt | nt
CCC1(C)Cc2ccccc2/C(=C/C(=O)N2CCCCC2)N1 (configuration not stated) | -18 | 74 | -0.79 | 13 | -2.7* | 0 | 18* | 246
CC1=C(C)[N+](=O)C2CCCCC2N1[O-] (configuration not stated) | -4 | 102 | -0.067 | 7 | -1 | -4 | nt | nt
Cc1cc(C(=O)Nc2sc3c(c2C#N)CCCC3)no1 | -7 | 75 | -1.9 | -33 | 0.51 | 4 | nt | nt
CC(C)NC(=O)Cn1nnc(-c2cccc(NC(=O)c3ccccc3F)c2)n1 | -12 | 81 | 0.58 | 5 | -17* | 1 | 634 | 250
CCCc1[nH]n(-c2nc3ccccc3s2)c(=O)c1C=NCCN1CCOCC1 | -4 | 88 | 0.12 | nt | -0.12 | -16 | nt | nt
Cc1cc(NC(=O)CSc2ccc3c(c2)OCCO3)no1 | -2 | 97 | 0.065 | 14 | -0.027 | 6 | nt | nt
Cc1cc(NC(=O)CCCC(=O)NCc2cccs2)no1 | -4 | 109 | -0.032 | 1 | 0.053 | -11 | nt | nt
Cn1c(C(=O)NCCN2CCCCCC2)cc2c(=O)n(C)c3ccccc3c21 | -11 | 92 | 1.7 | 11 | -3.7* | 7 | 430* | 209
Cc1cc(NC(=O)CSc2nnc(C)c(=O)[nH]2)no1 | 3 | 90 | 0.25 | 2 | -2.3* | 16 | 676 | 240
Cc1oc(-c2ccccc2F)nc1CN1CCC(C(=O)NCc2ccco2)CC1 | -7 | 129 | 0.47 | 11 | -3.7* | 2 | 566 | 219
CC(=O)N1CCC2(CC1)C(C#N)=C(N)Oc1n[nH]c(CSc3ccc(C)cc3)c12 | -1 | 166 | -0.42 | 12 | -2.4* | -12 | 676 | 127*
CN1C(=O)C(O)(C2COC(C)(C)CC2=O)c2ccccc21 (configuration not stated) | 5 | 107 | 1 | 15 | -3.8* | 22 | 472* | 237
COc1ccc(N2C(=O)C3CCCN3C2c2cc(OC)c(OC)c(OC)c2)cc1 (configuration not stated) | -9 | 60 | 0.21 | 6 | -2.1* | 3 | 645 | 216
O=C(CN1C(=O)COc2ccccc21)N(Cc1ccccc1)Cc1ccccn1 | -14 | 90 | -0.16 | 18 | -0.24 | 0 | nt | nt
SMILES | Cdc25B block | HER2 expr 66K | M1 agonist | HEK293 NFkB inh | M1 antag | MKP-1 inh | M1 antag conf | mGluR4 antag
CCOc1cc(C)nc(N2CCN(C3CCCCC3)CC2)n1 | -14 | 99 | 0.18 | 3 | -3.3* | -17 | 444* | 253
CCn1c(=O)cc(SCC(=O)N2CCN(Cc3ccc4c(c3)OCO4)CC2)c2ccccc21 | -14 | 81 | 0.33 | 18 | -5.7* | 56* | 432* | 236
CCOC(=O)C1CSC(CC(=O)Nc2ccc(Cl)cc2)C(=O)N1 (configuration not stated) | -9 | 121 | 0.2 | 6 | 0.85 | -10 | nt | nt
CCN(CCNC(=O)C1CCN(c2nnc(-n3cccc3)s2)CC1)c1ccccc1 | -12 | 90 | -0.43 | 17 | -0.83* | 5 | 630 | 192
CS(=O)(=O)NCCC1=CCCCC1 | -8 | 120 | -0.31 | 10 | 0.0007 | 2 | nt | nt
Cc1nc2sc(C(c3ccccc3)N3CCN(c4ccccc4F)CC3)c(O)n2n1 (configuration not stated) | 6 | 78 | 0.58 | 21 | -2 | 15 | nt | nt
O=C(NCC1CCCO1)c1c(O)c2c([nH]c1=O)CCCC2 (configuration not stated) | 7 | 94 | 0.28 | -22 | -3.6* | -39 | 555 | 245
CCN(CC)CCCN1C(=O)c2oc3ccccc3c(=O)c2C1c1cc(OC)ccc1OC (configuration not stated) | 0 | 70 | -0.92 | 27 | -1.9* | 16 | 644 | 270
C[N+]12CCC(CC1)C(OC(=O)C(O)(c1ccccc1)c1ccccc1)C2 (configuration not stated) | 5 | 84 | -1.5 | nt | -16* | 22 | 16* | 243
N#CCCCn1c(-c2ccccc2)noc1=O | 4 | 73 | -0.27 | 2 | 0.15 | 7 | nt | nt
COc1ccc(C)cc1Cn1c(S(C)(=O)=O)nc2ccccc21 | -7 | 93 | 0.21 | 11 | 0.1 | 1 | nt | nt
CC(=O)OCc1c(F)c(F)c(-n2nc(C)cc2C)c(F)c1F | -14 | 66 | 0.012 | 19 | -0.59 | 16 | nt | nt
Cc1ccc2[nH]c(=O)c3cc(C(=O)N4CCN(C(=O)c5ccco5)CC4)sc3c2c1 | 3 | 93 | 1.6 | 5 | -0.0024 | 34 | nt | nt
O=c1[nH]c2cc3c(cc2cc1CN(CC1CCCO1)S(=O)(=O)c1ccc(Cl)cc1)OCCO3 (configuration not stated) | -3 | 45 | 0.013 | 10 | -4.2* | -7 | 614 | 269
O=C(c1ccccc1)c1ccccc1C(=O)N1CCOCC1 | -9 | 109 | -1.7 | 16 | -0.7 | -2 | nt | nt
O=C(NCc1ccc2c(c1)OCO2)C1CC(=O)N(C2CCCCCCC2)C1 (configuration not stated) | -18 | 120 | -0.63 | 13 | -0.19 | -5 | nt | nt

Bioassay records (PubChem)
